# Hits are enriched below; roughly 1.6% of the tested compounds scored in any of these assays.
# SR-BI HDL uptake: inhibitors of SR-BI mediated HDL lipid uptake, primary screen, ldlA[mSR-BI] cells, fluorescence, single point; Scavenger receptor class B member 1 (Mus musculus), Q61009; ldlA[mSR-BI] CHO cells, DiI-HDL uptake fluorescence, 3 h; inhibition, % at 12.5 µM; 320,000 tested, 0.96% active;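 active = mean replicate inhibition of at least 70% and a set share of replicates each scoring 70 or more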;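 also: 0% = median of neutral control wells and 100% = median of positive control wells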
# TLR9-MyD88 block: inhibitors of TLR9-MyD88 association in cells, primary screen, cell-based, CHO, BLA complementation, fluorescence; CCF4 FRET ratio; AID 504734, 2011; inhibition, % at 4.98 µM; 340,000 tested, 0.21% active; Toll-like receptor 9 (Homo sapiens) + Myeloid differentiation primary response protein …;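 active = inhibition above the mean over all tested compounds plus 3 SD, cut at about 21% in these data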;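 also: 0% = DMSO only wells and 100% = clavulanate BLA inhibitor control wells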
# Target sequence (Q99836 whole entry, looked up): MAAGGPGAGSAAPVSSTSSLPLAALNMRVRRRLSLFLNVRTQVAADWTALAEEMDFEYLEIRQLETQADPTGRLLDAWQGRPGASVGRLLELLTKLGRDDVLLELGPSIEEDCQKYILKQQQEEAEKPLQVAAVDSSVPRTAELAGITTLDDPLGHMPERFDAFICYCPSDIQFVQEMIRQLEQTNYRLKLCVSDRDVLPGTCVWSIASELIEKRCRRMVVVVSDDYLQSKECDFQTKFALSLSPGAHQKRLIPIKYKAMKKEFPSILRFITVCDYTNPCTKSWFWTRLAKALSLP
# Target sequence (Q9NR96 whole entry, looked up): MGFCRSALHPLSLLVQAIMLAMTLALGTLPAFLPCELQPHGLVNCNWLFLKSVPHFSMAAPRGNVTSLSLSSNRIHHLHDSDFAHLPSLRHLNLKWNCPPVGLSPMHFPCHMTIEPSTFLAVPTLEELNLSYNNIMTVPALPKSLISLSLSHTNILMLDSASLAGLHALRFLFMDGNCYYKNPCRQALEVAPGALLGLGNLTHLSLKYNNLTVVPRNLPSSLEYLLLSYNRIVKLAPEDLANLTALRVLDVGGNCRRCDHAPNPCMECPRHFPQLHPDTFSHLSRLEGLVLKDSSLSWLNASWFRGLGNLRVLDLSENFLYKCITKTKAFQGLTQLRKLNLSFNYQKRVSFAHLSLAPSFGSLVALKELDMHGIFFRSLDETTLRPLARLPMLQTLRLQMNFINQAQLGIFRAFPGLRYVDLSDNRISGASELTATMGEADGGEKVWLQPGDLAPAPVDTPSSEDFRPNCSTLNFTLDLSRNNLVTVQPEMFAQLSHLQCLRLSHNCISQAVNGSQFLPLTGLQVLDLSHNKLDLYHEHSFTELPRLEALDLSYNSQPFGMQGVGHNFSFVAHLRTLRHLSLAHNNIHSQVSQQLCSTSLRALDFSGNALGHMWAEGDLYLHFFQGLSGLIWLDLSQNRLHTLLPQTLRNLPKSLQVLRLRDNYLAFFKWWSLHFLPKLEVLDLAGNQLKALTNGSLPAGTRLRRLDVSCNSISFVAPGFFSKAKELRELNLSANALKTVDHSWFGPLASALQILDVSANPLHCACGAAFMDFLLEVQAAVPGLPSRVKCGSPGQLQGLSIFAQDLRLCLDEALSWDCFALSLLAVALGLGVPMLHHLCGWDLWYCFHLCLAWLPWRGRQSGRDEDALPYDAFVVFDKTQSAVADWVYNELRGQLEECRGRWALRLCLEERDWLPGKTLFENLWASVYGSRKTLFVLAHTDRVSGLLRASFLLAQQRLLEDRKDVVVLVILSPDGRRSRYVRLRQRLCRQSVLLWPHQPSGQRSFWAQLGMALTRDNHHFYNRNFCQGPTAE
# SR-BI DiI-HDL act: activators of SR-BI mediated DiI-HDL uptake, primary screen, ldlA[mSR-BI] CHO cells, DiI fluorescence | 3 h; 100 = double the neutral-control signal | activation, % at 12.5 µM | 320,000 tested, 0.096% active | AID 504775, 2011;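 active = mean replicate activation of at least 60% and every replicate at or above 60%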;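 also: 0% = median plate neutral-control signal and 100% = twice that signal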
#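 Material: SR-BI-overexpressing, LDLR-lacking CHO cells; schedule: compound exposure 3 h, 37 °C; reagent: DiI-labelled HDL at 10 µg/mL final; technique: bottom-read fluorescence, 550/595 nm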
# Hep lipid drop: inhibitors of hepatocyte lipid droplet formation, primary screen, imaging, high-throughput imaging, BODIPY stain | AML12 mouse hepatocytes, oleate lipid droplets | inhibition, % at 6.5 µM | 240,000 tested, 0.4% active;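 active = lipid droplet intensity inhibited by at least 50%, with more than 500 cells counted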
#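 Test system: AML12 hepatocytes (mouse); reagent: oleate loading, 100 µM; dosing: one dose, 6.5 µM compound; incubation: overnight exposure; signal: fluorescence imaging, 20x objective, two fields per well; read-out basis: % inhibition of corrected integrated BODIPY droplet signal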
# TLR4-MyD88 BLA: inhibitors of TLR4-MyD88 association in cells, primary screen, cell-based, HeLa CL3-4, BLA complementation, FRET ratio; inhibition, % at 8.4 µM; 200,000 tested, 0.18% active; HeLa CL3-4 TLR4/MyD88 BLA complementation; in the data active = inhibition above about 25%;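 also: 0% = vehicle and 100% = reference inhibitor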
# NOD2 RIPK2 PPI: NOD2-RIPK2 binding disruptors in cells, primary screen, fluorescence, CHO cells, BLA complementation. CCF4 ratio. AID 624267, 2012. inhibition, % at 4.98 µM. 360,000 tested, 0.38% active; in the data active = inhibition above about 21%;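 also: 0% = vehicle only and 100% = reference blocker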
# Hep lipid conf: hepatocyte lipid droplet accumulation inhibitors, confirmation, imaging, AML12 mouse hepatocytes, single concentration, high-content; shares compounds with Hep lipid drop; BODIPY lipid droplet imaging; droplets induced with 100 µM oleic acid; inhibition, % at 5.2 µM; 870 tested, 65% active; AID 463183, 2010;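 active = inhibition of lipid droplet metric at least 50%, with more than 300 cells in each of four replicates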;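 also: plate controls were DMSO with oleic acid for no effect and 5 µM Triacsin-C for full effect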
# AML12 tox img: AML12 hepatocyte cytotoxicity, counter-screen for hepatic lipid droplet formation project, imaging, DAPI nuclear morphology imaging. shares compounds with Hep lipid drop. AML12 mouse hepatocytes; stronger effect = higher value; cells fed 100 µM oleate overnight. z-score at 5 µM. 870 tested, 3% active. AID 463200, 2010; in the data active = z-score above about 6.3;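 also: compound exposure lasted overnight at 37 °C before fixation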
# AML12 tox ATP: AML12 hepatocyte cytotoxicity, confirmation, cytotoxicity control for hepatic lipid droplet formation project, cell-based, single concentration; shares compounds with Hep lipid drop; AML12 mouse hepatocyte viability, ATP luminescence; cells loaded with 100 µM oleic acid; cytotoxicity, % at 50 µM; 530 tested, under 10 active; AID 463219, 2010;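 active = cytotoxicity above 50% in each of four replicates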;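 also: compound exposure lasted overnight at 37 °C before the ATP read; 0% = DMSO-treated cells and 100% = wells with no cells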
# * = called active by the depositor; nt = not tested or not shown.
SMILES,SR-BI HDL uptake,TLR9-MyD88 block,SR-BI DiI-HDL act,Hep lipid drop,TLR4-MyD88 BLA,NOD2 RIPK2 PPI,Hep lipid conf,AML12 tox img,AML12 tox ATP
COc1ccc(S(=O)(=O)N(c2onc(C)c2Cl)S(=O)(=O)c2ccc(OC)cc2)cc1,6.8,-1.5,-6.8,59.6*,4.9,-7.4,36.6,-1.18,nt
COc1ccccc1N1N=C(c2ccc([N+](=O)[O-])cc2)CC1c1ccccc1 (stereo unspecified),49.2,18.2,-49.2,66.7*,nt,11.1,110.2*,-0.963,9.0
CC(C)Oc1ccc(C(=O)OC(C)C(=O)NC2CCCCC2C)cc1 (stereo unspecified),-2.5,-1.8,2.5,51.6*,nt,-16.0,102.1*,0.705,12.2
CN(C)c1ccc(NC2=C([N+](=O)[O-])CS(=O)(=O)C2)cc1,4.3,-12.6,-4.3,84.1*,12.6,-5.0,14.9,-0.00954,nt
c1ccc(-c2nnc(N3CCCC3)nc2-c2ccccc2)cc1,-10.2,-3.1,10.2,12.6,nt,3.2,nt,nt,nt
Cc1ccc(CNC(=O)c2ccc(N3CCC4(CC3)CC(c3ccccc3)=NO4)c(N)c2)cc1,68.2,11.3,-68.2,52.2*,nt,1.6,89.5*,-0.924,19.6
COc1nc(C)nc2c1ccc1ccccc12,23.8,-9.9,-23.8,51.5*,-17.7,2.1,2.0,-0.0957,nt
COc1ccc(NC(=O)c2cc([N+](=O)[O-])ccc2N2CCCC2)cc1,15.8,nt,-15.8,3.6,7.8,-2.4,nt,nt,nt
CC1(C(=O)OCC(=O)NCc2ccc(Cl)cc2)CC1(Cl)Cl (stereo unspecified),-11.5,-4.3,11.5,nt,nt,-5.7,nt,nt,nt
COC(=O)c1ccc(C(=O)OC)c(NC(=O)C2CCCO2)c1 (stereo unspecified),1.6,-7.9,-1.6,-0.2,nt,-0.5,nt,nt,nt
COc1ccc(CCNC(=O)c2ccc3c(c2)N(Cc2ccccc2)CCS3)cc1OC,39.0,3.8,-39.0,47.2,nt,0.9,nt,nt,nt
COc1ccc(Cl)cc1NC(=O)CN(C)CC(=O)N1CC(=O)Nc2ccccc21,26.0,-16.1,-26.0,nt,nt,2.8,nt,nt,nt
CC1CN(Cc2cc(=O)oc3cc(O)c(Cl)cc23)CC(C)O1 (stereo unspecified),-6.1,-20.6,6.1,25.3,nt,-8.6,nt,nt,nt
CCCN(C1CCS(=O)(=O)C1)S(=O)(=O)c1cc(OC)ccc1OC (stereo unspecified),-28.2,-1.1,nt,nt,nt,3.0,nt,nt,nt
O=[N+]([O-])c1cc2c(c(CSc3nnc(Nc4ccccc4)s3)c1)OCOC2,1.3,-3.7,-1.3,64.1*,6.0,-8.1,93.2*,-1.64,8.6
CCCCNC(=O)c1ccc2c(c1)N(C)C(=O)c1ccccc1S2,-5.7,-13.4,5.7,77.6*,nt,-7.7,70.5*,0.54,12.7
Cc1cccnc1C(NC(=O)C1CCN(CCCc2ccccc2)CC1)c1ccc(Cl)cc1 (stereo unspecified),nt,nt,nt,nt,nt,-5.7,nt,nt,nt
CCOC(=O)c1ccc(NC(=O)CSc2nc3c(c(=O)n2-c2ccccc2OC)SCC3)cc1,56.0,-0.4,-56.0,87.0*,nt,-10.8,105.3*,-0.496,2.4
CS(=O)(=O)c1ccc(C(=O)NNC(=O)c2ccccc2-n2cccc2)cc1,-11.4,-2.6,11.4,nt,nt,6.5,nt,nt,nt
Cc1ccc(C(=O)NC(=S)N2CCCCCC2)cc1,-22.2,0.7,22.2,nt,nt,1.2,nt,nt,nt
COc1cccc(NC(=O)CCC(=O)Nc2cc(OC)c(NC(=O)c3cccs3)cc2OC)c1,12.5,-1.0,-12.5,78.8*,nt,2.3,109.9*,0.00805,9.5
CCOC(=O)C1CCN(C(=O)C2(NC(=O)Nc3ccc(F)cc3F)CCCCC2)CC1,-19.6,-3.5,19.6,69.4*,nt,-3.7,96.8*,-0.00107,12.3
Nc1nonc1-n1nnc(C(=O)N/N=C/c2cc(Br)ccc2O)c1CNc1ccccc1,48.1,3.1,-48.1,-10.1,nt,-6.7,nt,nt,nt
Cn1nc(C(F)(F)F)c(-c2cccc(C(F)(F)F)c2)c1NC(=O)Nc1ccc(F)cc1,nt,nt,nt,69.0*,nt,-10.6,90.0*,-0.643,-0.4
O=C(CN1CCN(CC(=O)Nc2ccccc2F)CC1)Nc1cccc(F)c1,1.4,-0.7,-1.4,3.9,nt,-8.6,nt,nt,nt
SMILES,SR-BI HDL uptake,TLR9-MyD88 block,SR-BI DiI-HDL act,Hep lipid drop,TLR4-MyD88 BLA,NOD2 RIPK2 PPI,Hep lipid conf,AML12 tox img,AML12 tox ATP
CCN1C(=O)c2ccccc2Sc2ccc(C(=O)NC(C)C)cc21,-2.5,-3.2,2.5,-0.9,nt,-3.1,nt,nt,nt
COc1ccc(/C=C(\NC(=O)c2cccs2)C(=O)Nc2cccc3ccccc23)cc1OC,4.6,-13.6,-4.6,83.6*,-0.4,1.1,102.4*,0.163,7.5
Cc1ccc(NC(=O)CCC(=O)c2cccs2)cc1,-2.0,-0.4,2.0,11.5,-5.2,-9.2,nt,nt,nt
CS(=O)(=O)N1CCc2cc(C(=O)Nc3ccc(Cl)cc3)ccc21,63.1,-3.6,-63.1,-4.4,nt,7.3,nt,nt,nt
Cc1ccc(NC2=C([N+](=O)[O-])CS(=O)(=O)C2)cc1,-11.9,-12.0,11.9,-1.6,9.7,-5.2,nt,nt,nt
Cc1ccc(C(=O)Nc2ccccc2C(=O)NCc2cccnc2)cc1,7.9,-0.9,-7.9,50.8*,nt,0.1,96.1*,-0.967,21.6
CC1=CC(C)(C)N2C(=O)C3(NCCc4c3[nH]c3ccccc43)c3cccc1c32 (stereo unspecified),65.2,9.2,-65.2,62.1*,-6.0,-4.8,104.7*,0.511,12.4
COc1ccc(-c2cc(C(F)F)n3ncc(C(=O)Nc4cc(C)on4)c3n2)cc1,42.9,-7.1,-42.9,21.6,7.9,-3.4,nt,nt,nt
O=C(NCc1ccccc1)C(c1ccccc1F)N(C(=O)c1csnn1)C1CCCC1 (stereo unspecified),-10.8,-2.1,10.8,71.3*,nt,5.3,92.2*,-0.753,12.5
CC(C)c1ccccc1NC(=O)COC(=O)c1c2c(nc3ccccc13)CCN(Cc1ccccc1)C2,42.7,-14.4,-42.7,53.9*,-2.5,-6.8,56.3,-0.00351,15.8
Cc1ccc([N+](=O)[O-])cc1NC(=O)C(C)Sc1nnc(C)n1CC1CCCO1 (stereo unspecified),-7.3,0.8,7.3,60.5*,nt,-5.0,17.8,-0.282,nt
COc1ncccc1C(=O)NC1CCCc2c1cnn2-c1ccc(C)c(C)c1 (stereo unspecified),5.7,-7.6,-5.7,57.5*,nt,9.1,92.1*,-0.398,-1.3
CCCCOc1ccc(/C=C/C(=O)OCC(=O)c2c(N)n(C)c(=O)n(C)c2=O)cc1OCC,14.6,3.7,-14.6,52.2*,-7.4,-3.9,67.1*,-0.413,-2.2

# Screening data (PubChem BioAssay)
